Test results taken from ChEMBL document CHEMBL1143246, “Design and synthesis of bicyclic pyrimidinones as potent and orally bioavailable HIV-1 integrase inhibitors” (J Med Chem, 2008).

Key:
[1] = system: Human immunodeficiency virus 1; test: Antiviral activity against HIV1 in human MT4 cell assessed as inhibition of virus spread in presence of 10% fetal bovine serum; assay type: functional; conditions: Human immunodeficiency virus 1, MT4; read-out: CIC95
In short: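 Spread of HIV-1 infection in MT-4 human T-lymphoid cell culture with 10% fetal bovine serum; CIC95 is the concentration inhibiting spread by ≥95%; mean of at least three independent experiments.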

[2] = system: Human immunodeficiency virus 1; test: Antiviral activity against HIV1 in human MT4 cell assessed as inhibition of virus spread in presence of 50% normal human serum; assay type: functional; conditions: Human immunodeficiency virus 1, MT4; read-out: CIC95
In short: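 Spread of HIV-1 infection in MT-4 human T-lymphoid cell culture with 50% normal human serum; CIC95 is the concentration inhibiting spread by ≥95%; mean of at least three independent experiments.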

[3] = Inhibition of recombinant HIV1 integrase strand transfer activity
Homo sapiens = species: Homo sapiens; test: Protein binding in human plasma; conditions: read-out: PPB (converted)
Liver microsomes [4] = test: Metabolic stability in rat liver microsomes in presence of UDPGA; assay type: ADME, Microsome
Liver [5] = test: Metabolic stability in dog liver microsomes in presence of UDPGA; assay type: ADME, Canis lupus familiaris, Microsome
Liver microsomes [6] = test: Metabolic stability in human liver microsomes in presence of UDPGA; assay type: ADME, Microsome
In short: (§1)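 Liver microsomes (1 mg/mL) with test compound at 2 µM, incubated with UDPGA or NADPH; degradation measured by LC/MS/MS after 1 h.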

[7] = Protein binding in rat plasma; assay type: ADME, cell-free; conditions: read-out: PPB (converted)
In short: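 Plasma protein binding was measured by ultrafiltration after a 1 h incubation of compound in plasma at 37 °C.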

[8] = Protein binding in dog plasma; assay type: ADME, cell-free, Canis lupus familiaris; conditions: read-out: PPB (converted)
In short: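 Plasma protein binding measured by ultrafiltration after incubation at 37 °C for 1 h.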

Liver microsomes [9] = test: Metabolic stability in rat liver microsomes in presence of NADPH and UDPGA; assay type: ADME, Microsome
In short: (§2)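 Multiple time points over 1 h: compound 1 µM with liver microsomes 1 mg/mL, in the presence of both UDPGA and NADPH; degradation followed by LC/MS/MS.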

Liver [10] = test: Metabolic stability in dog liver microsomes in presence of NADPH and UDPGA; assay type: ADME, Canis lupus familiaris, Microsome; in short: as §2
[11] = Oral bioavailability in rat at 3 mg/kg; assay type: ADME, organism-based; conditions: in vivo
In short: (§3)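 In vivo PK: iv dosing in DMSO/PEG400/H₂O mixtures, oral dosing as methylcellulose suspension. Half-life was taken after iv dosing; AUC and Cmax after po dosing.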

[12] = Plasma clearance in rat at 3 mg/kg, po or 3 mg/kg, iv; assay type: ADME, organism-based; in short: as §3
[13] = Plasma clearance in dog at 1 mg/kg, iv or 2 mg/kg, po; assay type: ADME, organism-based, Canis lupus familiaris; in short: as §3
[14] = Oral bioavailability in dog at 2 mg/kg; assay type: ADME, organism-based, Canis lupus familiaris; conditions: in vivo; in short: as §3
Liver microsomes [15] = test: Metabolic stability in rat liver microsomes in presence of NADPH; assay type: ADME, Microsome; in short: as §1
Liver [16] = test: Metabolic stability in dog liver microsomes in presence of NADPH; assay type: ADME, Canis lupus familiaris, Microsome; in short: as §1
Liver microsomes [17] = test: Metabolic stability in human liver microsomes in presence of NADPH; assay type: ADME, Microsome; in short: as §1

IC50 [3] [µM] | SMILES | IC95 [1] [µM] | IC95 [2] [µM] | further results
0.009 | CN(C(=O)CS(=O)(=O)N(C)C)C1CCCn2c1nc(C(=O)NCc1ccc(F)cc1)c(O)c2=O (racemic) | 0.016 | 0.047 | fraction unbound (Homo sapiens): 0.19
0.007 | CN(C)C(=O)C(=O)N(C)C1CCCn2c1nc(C(=O)NCc1ccc(F)cc1)c(O)c2=O (racemic) | 0.038 | 0.04 | –
0.069 | CN(C)C1CCCn2c1nc(C(=O)NCc1ccc(F)cc1)c(O)c2=O (racemic) | – | – | –
0.006 | CN1CCCN(C2CCCCn3c2nc(C(=O)NCc2ccc(F)cc2)c(O)c3=O)S1(=O)=O (racemic) | 0.078 | 0.156 | –
0.005 | CN(C)S(=O)(=O)N(C)C1CCCn2c1nc(C(=O)NCc1ccc(F)cc1)c(O)c2=O (racemic) | 0.016 | 0.021 | –
0.007 | Cc1nn(C)c(C)c1S(=O)(=O)N(C)C1CCCn2c1nc(C(=O)NCc1ccc(F)cc1)c(O)c2=O (racemic) | 0.021 | 0.063 | Stability (Liver microsomes [4]): 94 %/hr; Stability (Liver [5]): 78 %/hr; Stability (Liver microsomes [6]): 90 %/hr
0.005 | O=C(NCc1ccc(F)cc1)c1nc2n(c(=O)c1O)CCCC2 | – | – | –
0.035 | CN(C)C(=O)C(=O)N(C)[C@@H]1CCCCn2c1nc(C(=O)NCc1ccc(F)cc1)c(O)c2=O | 0.021 | 0.042 | –
0.014 | CN1CCCN(C2CCCn3c2nc(C(=O)NCc2ccc(F)cc2)c(O)c3=O)S1(=O)=O (racemic) | 0.016 | 0.047 | –
0.01 | CN1CCN(S(=O)(=O)N(C)[C@@H]2CCCn3c2nc(C(=O)NCc2ccc(F)cc2)c(O)c3=O)CC1 | 0.013 | 0.02 | –
0.007 | CN(C(=O)CS(=O)(=O)N(C)C)[C@@H]1CCCn2c1nc(C(=O)NCc1ccc(F)cc1)c(O)c2=O | 0.031 | 0.062 | –
0.063 | O=C(NCc1ccc(F)cc1)c1nc2n(c(=O)c1O)CCCC2N1CCCC1 (racemic) | – | – | –
0.011 | CN(C1CCCn2c1nc(C(=O)NCc1ccc(F)cc1)c(O)c2=O)S(=O)(=O)N1CCOCC1 (racemic) | 0.015 | 0.031 | –
0.008 | O=C(NCc1ccc(F)cc1)c1nc2n(c(=O)c1O)CCC2 | – | – | –
0.008 | CC(=O)N(C)C1CCCCn2c1nc(C(=O)NCc1ccc(F)cc1)c(O)c2=O (racemic) | 0.25 | 0.5 | –
0.004 | CN(Cc1ccccc1)C1CCCn2c1nc(C(=O)NCc1ccc(F)cc1)c(O)c2=O (racemic) | – | – | –
0.018 | CN(C(=O)C(F)F)C1CCCn2c1nc(C(=O)NCc1ccc(F)cc1)c(O)c2=O (racemic) | 0.5 | 1 | –
0.009 | CN(C1CCCn2c1nc(C(=O)NCc1ccc(F)cc1)c(O)c2=O)S(=O)(=O)N1CCCCC1 (racemic) | 0.063 | 0.125 | –
0.01 | CN(C(=O)c1nc2ncccn2n1)C1CCCn2c1nc(C(=O)NCc1ccc(F)cc1)c(O)c2=O (racemic) | 0.25 | 0.25 | –
0.007 | CN1CCN(S(=O)(=O)N(C)[C@H]2CCCn3c2nc(C(=O)NCc2ccc(F)cc2)c(O)c3=O)CC1 | 0.006 | 0.006 | fraction unbound [7]: 0.24; fraction unbound [8]: 0.18; Stability (Liver microsomes [9]): 10 µL/min/mg; Stability (Liver [10]): 8 µL/min/mg; bioavailability [11]: 15%; clearance [12]: 98 mL/min/kg; clearance [13]: 23 mL/min/kg
0.01 | CN1CCOCC1c1nc(O)c(O)c(C(=O)NCc2ccc(F)cc2)n1 (configuration not stated) | 0.03 | 0.23 | –
0.007 | CS(=O)(=O)CC(=O)NC1CCCn2c1nc(C(=O)NCc1ccc(F)cc1)c(O)c2=O (racemic) | 1 | 1 | –
0.1 | CC(c1nc(O)c(O)c(C(=O)NCc2ccc(F)cc2)n1)N(C)C (configuration not stated) | 0.13 | 0.5 | –
0.01 | CN(C)S(=O)(=O)N(C)C1CCCCn2c1nc(C(=O)NCc1ccc(F)cc1)c(O)c2=O (racemic) | 0.031 | 0.125 | –

IC50 [3] [µM] | SMILES | IC95 [1] [µM] | IC95 [2] [µM] | further results
0.017 | CN(C(=O)CS(C)(=O)=O)C1CCCCn2c1nc(C(=O)NCc1ccc(F)cc1)c(O)c2=O (racemic) | 0.063 | 0.125 | –
0.005 | CN(C)S(=O)(=O)N(C)[C@H]1CCCn2c1nc(C(=O)NCc1ccc(F)cc1)c(O)c2=O | 0.012 | 0.031 | bioavailability [11]: 49%; bioavailability [14]: 16%; clearance [12]: 14 mL/min/kg; clearance [13]: 3.8 mL/min/kg; fraction unbound (Homo sapiens): 0.13
0.016 | CN(C1CCCCn2c1nc(C(=O)NCc1ccc(F)cc1)c(O)c2=O)S(C)(=O)=O (racemic) | 0.031 | 0.125 | –
0.007 | CN(C1CCCn2c1nc(C(=O)NCc1ccc(F)cc1)c(O)c2=O)S(=O)(=O)N1CCCC1 (racemic) | 0.016 | 0.047 | –
0.004 | O=C(NCc1ccc(F)cc1)c1nc2n(c(=O)c1O)CCCC2N1CCCCC1 (racemic) | – | – | –
0.062 | CN(Cc1ccccc1)C1CCCCn2c1nc(C(=O)NCc1ccc(F)cc1)c(O)c2=O (racemic) | – | – | –
0.013 | CN(C)C(=O)C(=O)N(C)C1CCCCn2c1nc(C(=O)NCc1ccc(F)cc1)c(O)c2=O (racemic) | 0.094 | 0.063 | –
0.007 | CN(C)C1CCn2c1nc(C(=O)NCc1ccc(F)cc1)c(O)c2=O (racemic) | – | – | –
0.55 | CN(C)C1CCCCn2c1nc(C(=O)NCc1ccc(F)cc1)c(O)c2=O (racemic) | – | – | –
0.045 | CN(C)S(=O)(=O)N(C)C1CCn2c1nc(C(=O)NCc1ccc(F)cc1)c(O)c2=O (racemic) | > 1 | > 1 | –
0.009 | CC(=O)N(C)C1CCn2c1nc(C(=O)NCc1ccc(F)cc1)c(O)c2=O (racemic) | > 1 | > 1 | –
0.019 | CN(C)C(=O)C(=O)N(C)[C@@H]1CCCn2c1nc(C(=O)NCc1ccc(F)cc1)c(O)c2=O | 0.067 | 0.098 | –
– | CN1CCOCC1c1nc(C(=O)NCc2ccc(F)cc2)c(O)c(=O)n1C (configuration not stated) | 0.06 | 0.1 | –
0.006 | CN(C(=O)CS(C)(=O)=O)C1CCCn2c1nc(C(=O)NCc1ccc(F)cc1)c(O)c2=O (racemic) | 0.016 | 0.022 | fraction unbound (Homo sapiens): 0.3
0.012 | CN(C1CCCn2c1nc(C(=O)NCc1ccc(F)cc1)c(O)c2=O)S(C)(=O)=O (racemic) | 0.026 | 0.086 | Stability (Liver microsomes [4]): 88 %/hr; Stability (Liver [5]): 29 %/hr; Stability (Liver microsomes [6]): 74 %/hr; bioavailability [11]: 47%; clearance [12]: 48 mL/min/kg
0.019 | O=C(NCc1ccc(F)cc1)c1nc2n(c(=O)c1O)CCCCC2 | – | – | –
0.06 | O=C(NCc1ccc(F)cc1)c1ncnc(O)c1O | > 10 | > 10 | –
0.003 | CN(C(=O)Cn1cccn1)C1CCCn2c1nc(C(=O)NCc1ccc(F)cc1)c(O)c2=O (racemic) | > 1 | > 1 | –
0.006 | CC(=O)N(C)C1CCCn2c1nc(C(=O)NCc1ccc(F)cc1)c(O)c2=O (racemic) | 1 | 1 | –
0.005 | O=C(NCc1ccc(F)cc1)c1nc2n(c(=O)c1O)CCCC2N1CCOCC1 (racemic) | – | – | –
0.007 | CN1CCN(S(=O)(=O)N(C)C2CCCn3c2nc(C(=O)NCc2ccc(F)cc2)c(O)c3=O)CC1 (racemic) | 0.006 | 0.02 | –
0.02 | CN(C)C(=O)C(=O)N(C)C1CCn2c1nc(C(=O)NCc1ccc(F)cc1)c(O)c2=O (racemic) | > 1 | > 1 | –
0.062 | O=C(NCc1ccc(F)cc1)c1nc2n(c(=O)c1O)CCCCC2N1CCOCC1 (racemic) | – | – | –
0.007 | CN(C(=O)CS(=O)(=O)N(C)C)[C@H]1CCCn2c1nc(C(=O)NCc1ccc(F)cc1)c(O)c2=O | 0.016 | 0.031 | Stability (Liver microsomes [15]): 51 %/hr; Stability (Liver [16]): 15 %/hr; Stability (Liver microsomes [17]): 36 %/hr; Stability (Liver microsomes [4]): 47 %/hr; Stability (Liver [5]): 24 %/hr; Stability (Liver microsomes [6]): 46 %/hr; fraction unbound [7]: 0.26; fraction unbound [8]: 0.29; bioavailability [11]: 17%; clearance [12]: 55 mL/min/kg; fraction unbound (Homo sapiens): 0.22
